In ChEMBL document CHEMBL1759856, “Synthesis and study of 2-amino-7-bromofluorenes modified with nitroxides and their precursors as dual anti-amyloid and antioxidant active compounds” (Eur J Med Chem, 2011):
The source made the active and inactive calls. The calls are words filed in the database; no cut-off is given here.

Experiments:
[1] = Antioxidant activity assessed as peroxyl radical scavenging activity at 10 uM by fluorescence quenching assay; format: functional
Summary of the method: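 Peroxyl radicals were assayed with a commercial ORAC kit, per the manufacturer's protocol, with compound at 10 µM. The read-out was quenching of indicator fluorescence (ex 480 nm, em 520 nm).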

[2] = Antioxidant activity assessed as hydroxyl radical scavenging activity at 0.2 to 10 uM; format: functional
Summary of the method: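 Hydroxyl radical scavenging was measured with a commercial HORAC kit, per the manufacturer's protocol, at compound concentrations of 0.2, 1 and 10 µM. Read-out was fluorescence (ex 485 nm, em 530 nm) of a reporter that is inversely proportional to surviving radical. Distilled water served as control.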

[3] = system: HBMEC; assay: Antiinflammatory activity in HBMEC cells assessed as inhibition of TGRL lipolysis-induced COX-2 gene expression by RT-PCR analysis relative to control; format: functional, cell-based; details: Homo sapiens
Summary of the method: (§1)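 Human brain microvascular endothelial cells (passage 6) grown at 37°C, 5% CO2; pre-treated 30 min with 200 µM compound, then 3 h with TGRL (150 mg/dL) plus lipoprotein lipase (2U/mL), pre-incubated together 30 min at 37°C. Total RNA reverse-transcribed; SYBR Green real-time PCR normalised to GAPDH, comparative CT method; N = 3.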

[4] = system: HBMEC; assay: Antiinflammatory activity in HBMEC cells assessed as inhibition of TGRL lipolysis-induced ATF3 gene expression by RT-PCR analysis relative to control; format: functional, cell-based; details: Homo sapiens; summary of the method: as §1
[5] = Antioxidant activity assessed as hydroxyl radical scavenging activity by electron paramagnetic resonance spectra analysis; format: functional; set-up: concentration or dose not given beside the values
Summary of the method: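 For EPR, 9 µl of ROS mixture was combined immediately with 1 µl of compound from a 2 mM stock. About 5 µl was loaded into a sealed quartz capillary for measurement.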

[6] = system: HBMEC; assay: Antiinflammatory activity in HBMEC cells assessed as inhibition of TGRL lipolysis-induced IL-8 gene expression by RT-PCR analysis relative to control; format: functional, cell-based; details: Homo sapiens
Summary of the method: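 HBMEC (passage 6) were grown in serum-free or 10%-serum complete medium on attachment factor at 37°C in 5% CO2. Cells were pretreated 30 min with 200 µM compound, then exposed 3 h to TGRL (150 mg/dL) plus lipoprotein lipase (2 U/mL), preincubated together 30 min at 37°C. IL-8 mRNA was measured by SYBR Green qRT-PCR, normalized to GAPDH, comparative CT; N = 3.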

[7] = Antioxidant activity assessed as peroxyl radical scavenging activity by electron paramagnetic resonance spectra analysis; format: functional

Compound | Activity [1] | Activity [2] | fold change (FC) [3] | fold change (FC) [4] | Activity [5] | Activity [6] | Activity [7]
CN(C)c1ccc2c(c1)Cc1cc(Br)ccc1-2 | Active | Active | – | – | – | – | –
CN(CC1=CC(C)(C)N([O])C1(C)C)c1ccc2c(c1)Cc1cc(Br)ccc1-2 | Active | Active | 2.7 | 18.3 | 18% | – | –
CC1(C)C=C(CNc2ccc3c(c2)Cc2cc(Br)ccc2-3)CC(C)(C)N1[O] | Active | Active | – | – | 26% | Active | –
CC1(C)C(Br)=C(CNc2ccc3c(c2)Cc2cc(Br)ccc2-3)C(C)(C)N1[O] | Active | Active | – | – | 10% | inactive | –
CC1(C)C=C(CNc2ccc3c(c2)Cc2cc(Br)ccc2-3)C(C)(C)N1[O] | Active | Active | – | – | 28% | inactive | 73%
CC1(C)CC(O)CC(C)(C)N1[O] | Active | Active | – | – | – | – | –
CN1C(C)(C)C=C(CNc2ccc3c(c2)Cc2cc(Br)ccc2-3)C1(C)C | Active | Active | – | – | 29% | inactive | 100%
CC1(C)C=C(CNc2ccc3c(c2)Cc2cc(Br)ccc2-3)CC(C)(C)N1O | Active | Active | – | – | 61% | Active | 80%
CN(CC1=CC(C)(C)NC1(C)C)c1ccc2c(c1)Cc1cc(Br)ccc1-2 | Active | Active | – | – | 18% | inactive | 100%
